# Laboratory results from ChEMBL document CHEMBL1140747, “Discovery of potent and selective dipeptidyl peptidase IV inhibitors derived from beta-aminoamides bearing subsituted triazolopiperazines” (J Med Chem, 2008).
# Legend:
# [1] = Plasma clearance in rat at 1 mg/kg, iv and 2 mg/kg, po; type: ADME, organism-based
# Dipeptidyl peptidase 8 = Dipeptidyl peptidase 8 (Homo sapiens, UniProt Q6V1X1); assay: Inhibition of DPP8
# Dipeptidyl peptidase 2 = Dipeptidyl peptidase 2 (Homo sapiens, UniProt Q9UHL4); assay: Inhibition of QPP
# [2] = Half life in rat at 1 mg/kg, iv and 2 mg/kg, po; type: ADME, organism-based; conditions: in vivo
# Xaa-Pro dipeptidase = molecular target: T1, Xaa-Pro dipeptidase (Homo sapiens, UniProt P12955); assay: Inhibition of prolidase
# T1 sequence (P12955 whole entry): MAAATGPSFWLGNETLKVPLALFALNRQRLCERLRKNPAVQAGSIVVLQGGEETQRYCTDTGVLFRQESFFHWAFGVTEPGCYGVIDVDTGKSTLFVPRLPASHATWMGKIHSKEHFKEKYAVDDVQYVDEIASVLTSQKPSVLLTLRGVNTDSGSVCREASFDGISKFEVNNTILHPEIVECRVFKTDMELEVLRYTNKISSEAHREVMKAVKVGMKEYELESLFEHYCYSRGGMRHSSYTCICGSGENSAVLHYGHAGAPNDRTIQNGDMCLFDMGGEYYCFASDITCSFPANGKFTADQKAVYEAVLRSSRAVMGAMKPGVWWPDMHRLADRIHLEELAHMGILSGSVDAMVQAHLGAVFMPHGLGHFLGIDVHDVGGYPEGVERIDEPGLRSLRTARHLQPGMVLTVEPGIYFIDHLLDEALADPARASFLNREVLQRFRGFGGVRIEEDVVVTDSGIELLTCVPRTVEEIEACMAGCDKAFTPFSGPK
# Dipeptidyl peptidase 4 [3] = molecular target: Dipeptidyl peptidase 4 (Homo sapiens, UniProt P27487)
# Chain of Dipeptidyl peptidase 4 (Homo sapiens, UniProt P27487) (P27487 whole entry): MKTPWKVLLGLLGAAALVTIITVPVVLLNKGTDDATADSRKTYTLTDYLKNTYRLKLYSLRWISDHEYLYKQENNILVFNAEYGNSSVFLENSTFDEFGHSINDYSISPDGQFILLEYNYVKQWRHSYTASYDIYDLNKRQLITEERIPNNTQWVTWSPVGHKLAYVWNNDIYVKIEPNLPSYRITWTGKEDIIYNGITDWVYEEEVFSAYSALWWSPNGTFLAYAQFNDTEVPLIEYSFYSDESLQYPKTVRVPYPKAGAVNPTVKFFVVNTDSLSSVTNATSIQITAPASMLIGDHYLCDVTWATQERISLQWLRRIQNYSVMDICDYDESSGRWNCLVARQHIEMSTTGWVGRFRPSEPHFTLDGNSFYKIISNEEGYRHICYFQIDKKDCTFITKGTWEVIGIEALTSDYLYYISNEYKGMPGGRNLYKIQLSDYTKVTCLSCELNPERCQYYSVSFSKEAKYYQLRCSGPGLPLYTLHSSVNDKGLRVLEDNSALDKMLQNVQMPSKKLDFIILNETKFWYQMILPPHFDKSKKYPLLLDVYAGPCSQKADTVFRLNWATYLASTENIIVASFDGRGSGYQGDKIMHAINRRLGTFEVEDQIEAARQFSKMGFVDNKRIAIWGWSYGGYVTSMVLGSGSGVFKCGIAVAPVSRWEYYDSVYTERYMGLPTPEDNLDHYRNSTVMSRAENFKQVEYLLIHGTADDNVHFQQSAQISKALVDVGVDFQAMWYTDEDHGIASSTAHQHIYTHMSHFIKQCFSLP
# Prolyl endopeptidase FAP = molecular target: T2, Prolyl endopeptidase FAP (Homo sapiens, UniProt Q12884); assay: Inhibition of FAP
# T2 sequence (Q12884 whole entry): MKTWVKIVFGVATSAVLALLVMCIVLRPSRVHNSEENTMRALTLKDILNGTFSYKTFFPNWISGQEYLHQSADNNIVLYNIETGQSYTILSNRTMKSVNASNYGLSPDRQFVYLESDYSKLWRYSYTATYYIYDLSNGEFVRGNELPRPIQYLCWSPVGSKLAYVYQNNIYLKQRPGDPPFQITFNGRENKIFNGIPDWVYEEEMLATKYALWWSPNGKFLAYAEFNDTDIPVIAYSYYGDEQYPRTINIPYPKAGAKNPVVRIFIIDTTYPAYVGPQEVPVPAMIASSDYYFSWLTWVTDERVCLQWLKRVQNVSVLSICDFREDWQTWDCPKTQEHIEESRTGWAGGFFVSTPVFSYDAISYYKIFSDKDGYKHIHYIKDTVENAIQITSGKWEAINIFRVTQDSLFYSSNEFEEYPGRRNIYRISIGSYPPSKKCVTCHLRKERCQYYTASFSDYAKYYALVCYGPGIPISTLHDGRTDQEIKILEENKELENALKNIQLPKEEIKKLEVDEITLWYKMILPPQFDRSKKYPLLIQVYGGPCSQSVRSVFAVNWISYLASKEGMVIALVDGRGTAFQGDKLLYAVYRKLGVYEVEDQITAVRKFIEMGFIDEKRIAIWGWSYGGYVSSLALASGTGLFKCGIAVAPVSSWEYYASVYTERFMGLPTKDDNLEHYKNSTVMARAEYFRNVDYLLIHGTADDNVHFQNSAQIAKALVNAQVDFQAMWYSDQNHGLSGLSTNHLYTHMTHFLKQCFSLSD
# [4] = (§1) Oral bioavailability in rat at 2 mg/kg; type: ADME, organism-based; conditions: in vivo
# Dipeptidyl peptidase 9 = Dipeptidyl peptidase 9 (Homo sapiens, UniProt Q86TI2); assay: Inhibition of DPP9
# Chain of Dipeptidyl peptidase 9 (Q86TI2 whole entry): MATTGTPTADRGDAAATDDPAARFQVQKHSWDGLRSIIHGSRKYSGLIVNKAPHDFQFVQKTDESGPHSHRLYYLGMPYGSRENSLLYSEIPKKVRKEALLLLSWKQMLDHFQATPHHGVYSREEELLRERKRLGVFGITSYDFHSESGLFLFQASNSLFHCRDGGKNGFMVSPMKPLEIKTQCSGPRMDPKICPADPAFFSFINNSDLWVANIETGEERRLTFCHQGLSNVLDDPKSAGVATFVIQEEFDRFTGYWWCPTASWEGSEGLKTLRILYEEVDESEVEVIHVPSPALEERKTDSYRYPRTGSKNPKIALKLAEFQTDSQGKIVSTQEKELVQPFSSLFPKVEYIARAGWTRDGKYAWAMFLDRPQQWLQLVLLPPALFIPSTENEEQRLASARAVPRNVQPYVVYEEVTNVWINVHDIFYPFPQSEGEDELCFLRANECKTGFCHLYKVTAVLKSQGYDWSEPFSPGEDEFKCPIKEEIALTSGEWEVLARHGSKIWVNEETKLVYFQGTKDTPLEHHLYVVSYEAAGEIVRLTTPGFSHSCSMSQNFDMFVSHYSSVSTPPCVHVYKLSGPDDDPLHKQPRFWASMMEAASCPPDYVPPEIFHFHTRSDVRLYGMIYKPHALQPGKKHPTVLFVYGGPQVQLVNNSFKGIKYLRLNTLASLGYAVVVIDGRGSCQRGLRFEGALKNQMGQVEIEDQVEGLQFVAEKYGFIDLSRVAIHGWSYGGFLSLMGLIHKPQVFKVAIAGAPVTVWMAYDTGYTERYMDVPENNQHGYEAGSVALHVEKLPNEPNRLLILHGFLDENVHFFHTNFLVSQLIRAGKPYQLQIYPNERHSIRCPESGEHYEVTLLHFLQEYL
# Xaa-Pro aminopeptidase 1 = Xaa-Pro aminopeptidase 1 (Homo sapiens, UniProt Q9NQW7); assay: Inhibition of amino peptidase P
# Chain of Xaa-Pro aminopeptidase 1 (Q9NQW7 whole entry): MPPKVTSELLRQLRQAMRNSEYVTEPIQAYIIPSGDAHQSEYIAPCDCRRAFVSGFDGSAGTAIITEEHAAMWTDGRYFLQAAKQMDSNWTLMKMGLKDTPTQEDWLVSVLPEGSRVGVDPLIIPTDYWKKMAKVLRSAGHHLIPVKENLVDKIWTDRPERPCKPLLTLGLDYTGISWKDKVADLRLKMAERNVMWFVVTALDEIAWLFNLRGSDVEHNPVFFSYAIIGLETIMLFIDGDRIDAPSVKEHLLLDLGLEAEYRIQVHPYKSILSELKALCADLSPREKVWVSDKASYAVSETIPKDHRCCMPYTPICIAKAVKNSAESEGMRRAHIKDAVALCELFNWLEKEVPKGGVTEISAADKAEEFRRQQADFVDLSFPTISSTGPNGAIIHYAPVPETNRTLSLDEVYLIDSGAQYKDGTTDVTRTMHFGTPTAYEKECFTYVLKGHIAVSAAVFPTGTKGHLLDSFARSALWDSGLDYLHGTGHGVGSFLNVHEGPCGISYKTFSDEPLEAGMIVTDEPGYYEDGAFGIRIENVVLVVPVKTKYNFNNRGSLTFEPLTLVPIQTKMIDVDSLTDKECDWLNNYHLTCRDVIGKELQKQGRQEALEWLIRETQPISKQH
# [5] = Cmax in rat at 2 mg/kg, po; type: ADME, organism-based; set-up: dose 2 mg/kg, route oral; conditions: in vivo
# Rattus norvegicus = assay: as §1; type: ADME, organism-based; conditions: in vivo
# [6] = Oral bioavailability in dog at 2 mg/kg; type: ADME, organism-based, Canis lupus familiaris; conditions: in vivo
# Dipeptidyl peptidase 4 [7] = molecular target: Dipeptidyl peptidase 4 (Mus musculus, UniProt P28843); assay: Inhibition of mouse DPP4
# Chain of Dipeptidyl peptidase 4 (Mus musculus, UniProt P28843) (P28843 whole entry): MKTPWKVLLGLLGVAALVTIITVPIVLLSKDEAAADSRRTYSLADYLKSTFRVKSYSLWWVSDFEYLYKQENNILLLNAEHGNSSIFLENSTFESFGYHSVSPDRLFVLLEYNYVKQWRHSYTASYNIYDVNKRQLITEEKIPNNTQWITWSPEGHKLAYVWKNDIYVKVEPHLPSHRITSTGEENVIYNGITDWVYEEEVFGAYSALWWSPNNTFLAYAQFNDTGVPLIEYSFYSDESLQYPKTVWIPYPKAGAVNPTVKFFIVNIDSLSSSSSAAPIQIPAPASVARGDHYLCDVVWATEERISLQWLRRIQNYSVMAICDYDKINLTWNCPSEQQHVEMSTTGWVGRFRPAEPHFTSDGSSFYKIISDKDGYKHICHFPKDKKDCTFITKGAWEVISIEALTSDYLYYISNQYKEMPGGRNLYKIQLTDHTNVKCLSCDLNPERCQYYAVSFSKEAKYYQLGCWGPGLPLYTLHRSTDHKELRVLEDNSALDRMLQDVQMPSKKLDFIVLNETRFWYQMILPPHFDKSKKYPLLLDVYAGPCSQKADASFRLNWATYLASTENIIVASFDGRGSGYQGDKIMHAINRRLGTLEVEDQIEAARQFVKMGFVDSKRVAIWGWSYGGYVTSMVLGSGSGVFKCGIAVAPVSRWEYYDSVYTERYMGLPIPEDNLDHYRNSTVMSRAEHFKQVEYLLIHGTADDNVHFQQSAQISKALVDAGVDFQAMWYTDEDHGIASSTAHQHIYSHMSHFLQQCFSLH
# Mus musculus [8] = assay: Reduction of dextrose induced blood glucose excursion in mouse at 0.1 mg/kg; type: functional; set-up: scale not given: the % may be the effect or the level left
# Outline: (§2)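 Lean mice received a single oral dose of the compound 60 min before an oral dextrose challenge (5 g/kg) in an oral glucose tolerance test. The read-out was the reduction of the dextrose-induced blood glucose excursion. Data are mean ± SEM, n = 7 per group.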
# [9] = Plasma clearance in monkey at 1 mg/kg, iv and 2 mg/kg, po; type: ADME, organism-based, Macaca mulatta; conditions: rhesus monkey
# [10] = Plasma clearance in dog at 1 mg/kg, iv and 2 mg/kg, po; type: ADME, organism-based, Canis lupus familiaris
# [11] = Cmax in monkey at 2 mg/kg, po; type: ADME, organism-based, Macaca mulatta; set-up: dose 2 mg/kg, route oral; conditions: rhesus monkey, in vivo
# Mus musculus [12] = assay: Reduction of dextrose induced blood glucose excursion in mouse at 1 mg/kg; type: functional; set-up: scale not given: the % may be the effect or the level left; outline: as §2
# Plasma = assay: Drug level in mouse plasma at 1 mg/kg; type: ADME, organism-based; set-up: dose 1 mg/kg; conditions: in vivo
# Outline: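 Lean mice, oral OGTT: single oral dose given 60 min before an oral dextrose challenge (5 g/kg). Plasma was sampled 20 min after dextrose for compound concentration, alongside plasma DPP-4 activity and active GLP-1. Values are mean ± SEM, n = 7 per group.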
# [13] = Half life in dog at 1 mg/kg, iv and 2 mg/kg, po; type: ADME, organism-based, Canis lupus familiaris; conditions: in vivo
# [14] = Half life in monkey at 1 mg/kg, iv and 2 mg/kg, po; type: ADME, organism-based, Macaca mulatta; conditions: rhesus monkey, in vivo
# [15] = Oral bioavailability in monkey at 2 mg/kg; type: ADME, organism-based, Macaca mulatta; conditions: rhesus monkey, in vivo
# [16] = Cmax in dog at 2 mg/kg, po; type: ADME, organism-based, Canis lupus familiaris; set-up: dose 2 mg/kg, route oral; conditions: in vivo
# [17] = Oral bioavailability in Zucker fa/fa rat; type: ADME, organism-based; conditions: in vivo
# [18] = Oral bioavailability in mouse; type: ADME, organism-based; conditions: in vivo
# Chain of Dipeptidyl peptidase 8 (Q6V1X1 whole entry): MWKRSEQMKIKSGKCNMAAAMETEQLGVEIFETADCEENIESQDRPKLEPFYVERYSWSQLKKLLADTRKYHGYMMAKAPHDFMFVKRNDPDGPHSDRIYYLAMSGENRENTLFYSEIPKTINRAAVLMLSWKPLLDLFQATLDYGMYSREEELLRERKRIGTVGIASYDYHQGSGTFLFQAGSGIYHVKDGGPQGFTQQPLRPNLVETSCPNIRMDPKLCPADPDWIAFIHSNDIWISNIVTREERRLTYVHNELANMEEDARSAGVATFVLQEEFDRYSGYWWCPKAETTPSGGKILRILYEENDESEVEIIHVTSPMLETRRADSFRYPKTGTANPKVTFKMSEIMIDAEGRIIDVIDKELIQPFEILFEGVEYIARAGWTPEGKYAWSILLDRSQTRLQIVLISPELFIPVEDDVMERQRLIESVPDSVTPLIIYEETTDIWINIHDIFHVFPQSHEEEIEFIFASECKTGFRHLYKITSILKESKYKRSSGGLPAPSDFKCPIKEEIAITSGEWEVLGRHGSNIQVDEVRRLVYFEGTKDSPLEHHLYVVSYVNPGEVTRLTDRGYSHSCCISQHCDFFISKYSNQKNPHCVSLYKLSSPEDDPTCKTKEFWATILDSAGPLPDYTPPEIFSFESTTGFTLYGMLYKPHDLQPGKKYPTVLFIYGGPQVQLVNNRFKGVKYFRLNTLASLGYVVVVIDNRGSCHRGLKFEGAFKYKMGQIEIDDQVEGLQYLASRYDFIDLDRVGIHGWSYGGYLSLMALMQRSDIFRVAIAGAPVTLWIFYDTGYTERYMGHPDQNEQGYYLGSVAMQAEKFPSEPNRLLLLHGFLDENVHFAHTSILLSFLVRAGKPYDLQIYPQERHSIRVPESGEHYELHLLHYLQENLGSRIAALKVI
SMILES,clearance [1] [mL/min/kg],IC50 (Dipeptidyl peptidase 8) [µM],IC50 (Dipeptidyl peptidase 2) [µM],half-life [2] [h],IC50 (Xaa-Pro dipeptidase) [µM],IC50 (Dipeptidyl peptidase 4 [3]) [µM],IC50 (Prolyl endopeptidase FAP) [µM],bioavailability [4] [%],IC50 (Dipeptidyl peptidase 9) [µM],IC50 (Xaa-Pro aminopeptidase 1) [µM],Cmax [5] [nM],further results
C[C@@H]1CN(C(=O)C[C@H](N)Cc2cc(F)c(F)cc2F)Cc2ccc(C(F)(F)F)n21.Cl,154,33,> 100,1.9,> 10,0.014,> 10,35,53,> 10,–,–
C[C@@H]1c2nnc(C(F)(F)F)n2[C@H](C)CN1C(=O)C[C@H](N)Cc1cc(F)c(F)cc1F.Cl,85,70,> 100,2.1,> 10,0.012,> 10,45,52,> 10,92,–
Cl.N[C@@H](CC(=O)N1CCn2c(nnc2C(F)(F)F)C1)Cc1cc(F)c(F)cc1F,60,–,–,1.7,> 10,–,–,–,–,> 10,–,F (Rattus norvegicus): 76%
C[C@@H]1c2nnc(C(F)(F)F)n2CCN1C(=O)C[C@H](N)Cc1cc(F)c(F)cc1F.Cl,54,17,> 100,2.4,> 10,0.0043,> 10,57,> 100,> 10,133,bioavailability [6]: 91%; IC50 (Dipeptidyl peptidase 4 [7]): 0.011 µM; Activity (Mus musculus [8]): 34%; clearance [9]: 29 mL/min/kg; clearance [10]: 7.8 mL/min/kg; Cmax [11]: 410 nM; Activity (Mus musculus [12]): 55%; concentration (Plasma): 190 nM; half-life [13]: 8.8 h; half-life [14]: 6 h; bioavailability [15]: 85%; Cmax [16]: 756 nM
Cl.N[C@@H](CC(=O)N1CCn2c(nnc2C(F)(F)F)[C@H]1Cc1ccc(F)cc1)Cc1cc(F)c(F)cc1F (mixture of isomers),29,0.332,33,1.5,> 10,0.00018,> 10,76,20,> 10,360,bioavailability [17]: 100%; bioavailability [18]: 6%
CN(C)C(=O)CC1c2nnc(C(F)(F)F)n2CCN1C(=O)C[C@H](N)Cc1cc(F)c(F)cc1F.Cl (stereo in doubt; 41b),87,30,> 100,2.7,> 10,0.0028,> 10,9,> 100,> 10,4,–
Cl.N[C@@H](CC(=O)N1CCn2c(nnc2C(F)(F)F)C1Cc1ccccc1F)Cc1cc(F)c(F)cc1F (stereo in doubt; 45b),74,1.1,47,1.4,> 10,0.00046,> 10,26,39,> 10,64,–
Cl.N[C@@H](CC(=O)N1CCn2c(nnc2C(F)(F)F)C1C(O)c1ccc(F)cc1)Cc1cc(F)c(F)cc1F (stereo in doubt; 47b),63,0.326,36,2.6,> 10,0.00032,> 10,8,89,> 10,20,–
Cl.N[C@@H](CC(=O)N1CCn2c(nnc2C(F)(F)F)C1Cc1cc(C(F)(F)F)cc(C(F)(F)F)c1)Cc1cc(F)c(F)cc1F (stereo in doubt; 48b),50,> 100,> 100,4.1,> 10,0.0063,> 10,19,> 100,> 10,42,–
Cl.N[C@@H](CC(=O)N1CCn2c(nnc2C(F)(F)F)C1Cc1ccccn1)Cc1cc(F)c(F)cc1F (stereo in doubt; 49b),94,5,> 100,1.9,> 10,0.0004,> 10,9,> 100,> 10,16,–
